High-throughput results from PubChem BioAssay.
An excerpt weighted towards active compounds, which were near 4.3% of everything screened.
STAT1 act – STAT1 signaling activators, primary screen, cell-based, HTS, luciferase reporter; 200,000 tested, 2.6% active; activation (% of control), % at 5.5 µM; NIH 3T3 STAT1-luciferase reporter, IFN-gamma, luminescence; 100% = IFN-gamma alone, no compound;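 active = activation above the screen-wide mean activation plus 3 SD, cut at about 130% in these data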
NF-kB expr up – activators of NF-kB expression in neurons, primary screen, cell-based, HTS. fold change at 12.5 µM. human neuronal cells, NF-kB reporter expression; hits give high values. 190,000 tested, 1.6% active. AID 1239, 2008; in the data active = fold change above about 3.3
APP 5'UTR act – activators of APP 5'UTR luciferase reporter, primary screen, SH-SY5Y cells; 190,000 tested, 1% active; AID 1276, 2008; activation, % at 2 µM; SH-SY5Y APP 5'UTR luciferase reporter, luminescence; zero percent = DMSO vehicle wells;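 active = activation above a set limit, based on mean plus 3 SD of controls, cut at about 140% in these data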
FLuc act counter – FLuc activators, initial screening, artefact control for FLuc-dependent activation tests, biochemical, ATPlite luminescence; ATPlite luciferase biochemical, 10 min; 0 = ATP-free wells, 1 = DMSO control; activation factor at 10 µM; 200,000 tested, under 10 active;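 active = luciferase activation factor, scaled between plate controls, of at least 2 with compound at 10 µM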
Target sequence (P08659 whole entry, looked up): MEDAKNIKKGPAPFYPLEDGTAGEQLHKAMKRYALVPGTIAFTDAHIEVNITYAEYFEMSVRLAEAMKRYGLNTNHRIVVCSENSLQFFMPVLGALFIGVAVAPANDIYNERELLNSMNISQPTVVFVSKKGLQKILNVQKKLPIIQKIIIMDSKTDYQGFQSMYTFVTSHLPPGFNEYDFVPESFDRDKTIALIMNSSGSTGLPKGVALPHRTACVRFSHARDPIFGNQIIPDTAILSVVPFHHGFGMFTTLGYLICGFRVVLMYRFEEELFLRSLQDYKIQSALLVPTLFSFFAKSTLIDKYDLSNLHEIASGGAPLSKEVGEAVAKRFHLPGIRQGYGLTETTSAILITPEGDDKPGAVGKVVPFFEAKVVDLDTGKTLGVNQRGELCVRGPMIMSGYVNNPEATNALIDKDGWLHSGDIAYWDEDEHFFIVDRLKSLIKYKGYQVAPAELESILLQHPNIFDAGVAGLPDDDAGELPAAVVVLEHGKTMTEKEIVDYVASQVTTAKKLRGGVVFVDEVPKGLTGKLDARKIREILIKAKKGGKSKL
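System: luciferase plus luciferin reagent, cell-free; medium: PBS as buffer for the ATP substrate; dosing: test compounds dosed from 2 mM stocks in 100% DMSO; timing: 10 min post-reagent at room temperature; measured by: luminescence measurement of luciferase light output; evaluation: luciferase activation, seen as luminescence increase over controls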
FLuc inh counter – firefly luciferase enzyme inhibitors, primary screen, artefact control for luciferase-based inhibitor screens, biochemical, luminescence, ATPLite; 200,000 tested, 1.5% active; Luciferin 4-monooxygenase (Photinus pyralis), P08659; AID 1006, 2008; 10 min; inhibition, % at 10 µM;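 active = inhibition above about 50% when tested at 10 µM, limit read from the data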
Large screens that a line does not name were inactive.

Cc1ccc(NC(=O)Nc2cccc(Cl)c2)c(C(=O)O)c1	none
Cn1cccc1C(=O)C(=O)Nc1ccc(Cl)cc1	NF-kB expr up 10.6, APP 5'UTR act 186.0, FLuc inh counter 61.9
O=C(Nc1ccc(SC(F)(F)F)cc1)c1ccccn1	APP 5'UTR act 150, FLuc inh counter 71
CC(C)Nc1ncnc2c1cnn2-c1ccccc1	STAT1 act 136, NF-kB expr up 4, FLuc inh counter 79
Cc1nc2cc(NC(=O)Nc3ccc(N4CCOCC4)cc3)ccc2n1C	none
Cc1c(C(=O)Nc2cnccn2)oc2ccccc12	NF-kB expr up 4.7
NC(=O)c1ncc(C(F)(F)F)cc1Oc1ccc(C(F)(F)F)cc1	none (no result: APP 5'UTR act)
COc1ccc(Cl)cc1C(=O)O/N=C(\N)c1ccc(Cl)cc1	none
O=C(CSc1nnc(NC(=O)c2ccc3c(c2)OCO3)s1)NCc1ccco1	FLuc inh counter 91.0
Cc1cc(C)nc(Oc2ccc(Br)cc2Br)n1	STAT1 act 142
CCOc1ccc(NC(=O)Cn2cncc2-c2ccc([N+](=O)[O-])cc2)cc1	none
Clc1cccc(-c2ccc(C=Nc3ccc(N4CCOCC4)cc3)o2)c1	none
Cc1ccc(-c2nnc(CCC(=O)NCC3C4CC5CC(C4)CC3C5)o2)s1 (stereo not drawn)	STAT1 act 147
COc1cccc(C(=O)Oc2ccccc2/C=C\C(=O)c2cc3ccccc3o2)c1	NF-kB expr up 21
Cc1cc(=O)n2[nH]c(-c3ccc(F)cc3)nc2n1	FLuc inh counter 66
O=[N+]([O-])c1ccc(O)c(C=Nc2ccc3nc(-c4ccccc4)[nH]c3c2)c1	STAT1 act 140.1
COc1ccc2c(c1OC)C(=O)OC2Nc1nc(-c2cc3cc([N+](=O)[O-])ccc3oc2=O)cs1 (stereo not drawn)	none
C/C(=N\NC(=O)c1nn(C)cc1Br)c1cccc(NC(=O)C(C)(C)C)c1	none
COc1ccc(C)c2sc(=NC(=O)C(C)C)n(C)c12	none
O=C(Nc1cccc(-c2nc3ccccc3o2)c1)c1cccnc1	none
COc1cccc2cc(-c3csc(CCn4nc(C)cc4C)n3)c(=O)oc12	none
COc1cccc(-c2cc(C(=O)NC3CCCC3)no2)c1	STAT1 act 144, NF-kB expr up 4.9
O=C(Nc1ccc(F)cc1)c1nsc(Cl)c1Cl	STAT1 act 137.5, NF-kB expr up 5.02
Cc1ccccc1CSc1nnc(-c2ccncc2)o1	none
CC(=O)CSc1ncnc2c1cnn2-c1ccccc1	NF-kB expr up 7.2
Cn1c(=NC(=O)COc2ccccc2)sc2ccccc21	STAT1 act 148.2, NF-kB expr up 3.58
Cc1ccccc1OCc1nc2ccccc2[nH]1	STAT1 act 130, NF-kB expr up 4.2, FLuc inh counter 53
CCOc1ccc(/C=N/NC(=O)c2[nH]ncc2Br)c(O)c1	NF-kB expr up 4.4, FLuc inh counter 91
C/C(=N\NC(=O)c1nn(C)c(C)c1Br)c1cccc(NC(=O)c2ccc(F)cc2)c1	STAT1 act 138.7, FLuc inh counter 69.2
O=C(Nc1cccc(F)c1)Nc1ccccn1	STAT1 act 148
COC(=O)/C=c1/sc2n(c1=O)CCN=2	none
Cc1ccc(Nc2nc(-c3cccs3)cs2)nc1	NF-kB expr up 4.9, APP 5'UTR act 172, FLuc inh counter 85
CC(C)Oc1ccc(C(CC(=O)O)NC(=O)C(Sc2ccccc2)c2ccccc2)cc1 (stereo not drawn)	none
COCCNC(=O)c1cc(-c2cccc(OC)c2)on1	none
CCOc1ccc(C(=O)Nc2ccc3c(c2)OCCO3)cc1OC	FLuc inh counter 60
COCCn1c(C)cc(C(=O)COC(=O)c2ccc3c(c2)NC(=O)CS3)c1C	none
CC(C)NC(=O)CN1CCC(c2ccccc2)C(O)C1 (stereo not drawn)	none
CCOc1ccc(Nc2ncnc3c2cnn3-c2ccccc2)cc1	none
Oc1c(Br)cc(C=Nc2ccc3nc(-c4ccccc4)[nH]c3c2)c(O)c1Br	STAT1 act 132.9, FLuc inh counter 55.9
CCN=C1NN=C(c2ccc(C)cc2)CS1	FLuc inh counter 64
CCN1/C(=C/c2ccc3cccc(C)c3[n+]2CC)Sc2ccccc21	NF-kB expr up 4.97
